A selection: hits, their analogues and other compounds. The true share with any hit is near 3.2%.
rRNA inh HTS = inhibits bacterial ribosomal RNA function over humanized ribosomes. E. coli WT GFP vs humanized-ribosome RFP mutants, fluorescence, 24 h; active compounds read low; DMSO median 0, no signal -100. GFP signal change (wild-type ribosome), % (no concentration beside the values). hit rate 1.6% among 350,000. AID 720706;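 active means significant combined selectivity score with lowered wild-type GFP, culture density cut under 30%, mutant RFP and density less affected; inactive means any of these conditions unmet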
S100A4 MyoIIA = blocks human S100A4 binding to myosin IIA peptide; P26447; S100A4/TAMRA-MyoIIA peptide fluorescence polarization; inhibition, % at 10.7 µM; hit rate 0.14% among 360,000; AID 652163;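 active means mean inhibition of at least 70% across replicates, with every replicate also reaching that level; inconclusive means mean inhibition reaches 70% but some replicates fall short; inactive means mean inhibition below 70%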
Target sequence (P26447 whole entry, looked up): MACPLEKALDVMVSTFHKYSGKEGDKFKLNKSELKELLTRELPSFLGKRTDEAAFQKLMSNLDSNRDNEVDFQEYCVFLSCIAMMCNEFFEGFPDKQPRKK
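Compound dosing: one dose per compound; test system: human S100A4 monomer with TAMRA-labelled myosin IIA peptide; probe or stimulus: TAMRA-labelled myosin IIA heavy-chain peptide probe, 5 nM; medium: HEPES buffer with Ca2+, pH 7.2; schedule: 5 min incubation before reading; benchmarks: neutral control DMSO, positive control TFP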
PfHsp90 set2 = reduces growth (ATP signal) of yeast expressing P. falciparum Hsp90 | hit rate 0.32% among 310,000 | inhibition, % at 9.4 µM | AID 504621 | S. cerevisiae expressing PfHsp90, BacTiter-Glo ATP, 48 h; yeast lacking PDR1 and PDR3 efflux regulators;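 active means every replicate shows inhibition above about 80%, whatever the replicate mean, limit read from the data; inconclusive means mean inhibition reaches the set limit but some replicate falls short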
DENV2 CPE rescue = inhibitors of DENV2 cytopathic effect. DENV2-infected cells, cytopathic effect rescue, plate reader. hit rate 1.7% among 350,000. AID 651640. CPE inhibition, % at 9.99 µM; in the data active means CPE inhibition above about 20%, passing the limit was not always enough; inconclusive means no clear call, values can overlap the other calls; tested in BHK-21 cells
Cneo AK release = Cryptococcus neoformans lysis via adenylate kinase release. C. neoformans lysis, adenylate kinase release luminescence, 4 h; normalised: neutral wells 0, clomiphene wells 100. lysis activity, % at 15 µM. hit rate 0.2% among 360,000. AID 651654;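 active means mean lysis activity across replicates of at least 80%, whatever share of replicates individually reach that level; inactive means mean lysis activity below 80%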
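Material – Cryptococcus neoformans yeast cells · Quantity – 5 × 10^6 yeast cells/mL · Buffer or medium – YPD medium · Compound – single dose · Timing – 4 h static compound exposure, 37 °C, read 1 h post-reagent · Signal – adenylate kinase release luminescence · Read-out basis – lysis from increased AK signal · Benchmarks – Clomiphene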
MLL AF4-AF9 inh = blocks AF4 peptide binding to human AF9; P42568; AlphaScreen, biotin-AF4 peptide binding to FLAG-AF9; inhibition, % at 10 µM; hit rate 0.47% among 350,000; AID 651704;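 active means every replicate reaching a set inhibition limit, whatever the replicate mean, cut at about 25% in these data; inconclusive means mean inhibition reaches that limit but some replicates miss it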
Target sequence (P42568 whole entry, looked up): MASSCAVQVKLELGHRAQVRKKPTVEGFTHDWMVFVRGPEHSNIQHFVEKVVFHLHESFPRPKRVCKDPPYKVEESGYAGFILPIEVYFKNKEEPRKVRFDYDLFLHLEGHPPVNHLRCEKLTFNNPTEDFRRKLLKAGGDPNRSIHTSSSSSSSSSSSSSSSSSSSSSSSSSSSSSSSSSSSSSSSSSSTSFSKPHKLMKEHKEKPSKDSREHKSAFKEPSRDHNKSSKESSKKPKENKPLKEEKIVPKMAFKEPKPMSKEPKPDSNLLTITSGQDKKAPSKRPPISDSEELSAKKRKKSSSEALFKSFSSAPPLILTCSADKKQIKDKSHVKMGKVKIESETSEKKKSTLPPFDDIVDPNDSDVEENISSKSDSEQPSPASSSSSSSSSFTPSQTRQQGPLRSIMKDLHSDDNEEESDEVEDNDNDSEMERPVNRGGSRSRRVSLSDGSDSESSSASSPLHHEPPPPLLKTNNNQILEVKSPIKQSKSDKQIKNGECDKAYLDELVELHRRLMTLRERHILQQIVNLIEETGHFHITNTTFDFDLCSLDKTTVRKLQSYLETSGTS
Hits are given with their value; - = inactive; ? = inconclusive; . = not tested or not shown.

SMILES	rRNA inh HTS	S100A4 MyoIIA	PfHsp90 set2	DENV2 CPE rescue	Cneo AK release	MLL AF4-AF9 inh
CSc1ccc2c(c1)C(N1CCN(C)CC1)Cc1ccccc1S2 (configuration not stated)	-	-	-	-	-	-
Cc1ccc(-c2cc(-c3ccc(C)o3)nc(N)c2C#N)cc1	.	.	-	.	.	.
O=S(=O)(c1ccccc1F)N1CC[C@@H]2[C@H]1c1cc(-c3cccc(F)c3)ccc1N[C@@H]2CO	-	.	.	.	-	.
Oc1c(C(c2ccccn2)N2CCC(Cc3ccccc3)CC2)cc(Cl)c2cccnc12 (configuration not stated)	-	-	.	-	.	45
C[C@@H]1CN([C@@H](C)CO)C(=O)c2cc(NC(=O)c3ccncc3)ccc2O[C@@H](C)CCCCO[C@@H]1CN(C)C(=O)Nc1ccc(C(F)(F)F)cc1	-	-	.	55	.	-
COC(=O)N1C(=O)[C@](c2ccc(OC)cc2)(C(C)C)N1C(=O)OC	-	-	-	-	-	-
N#Cc1nc(COc2ccccc2)oc1N1CCCC1	.	.	-	.	-	.
O=C1C=C(Nc2ccc(Cl)cc2Cl)CC(c2ccco2)C1 (configuration not stated)	-22.1	-	-	-	.	-
COc1cccc(N2CCN(C(=O)CCSCc3ccccc3F)CC2)c1	-34.9	-	.	.	.	-
OC[C@@H]1[C@@H](c2ccccc2)C2(CN(Cc3cccnc3)C2)N1Cc1ccncc1	-	-	.	-	.	26.2
Cc1ccc([C@@H]2CC=C(C(=O)O)[C@H](c3ccc(C(C)(C)C)cc3)N2S(=O)(=O)c2ccc(C)cc2)cc1	-	-	-	?	-	-
CC=Cc1ccc2n(c1=O)C[C@H]1[C@H](CO)[C@@H](C(=O)NCc3ccc4c(c3)OCO4)[C@@H]2N1C(=O)C1CC1 (mixture of isomers)	-	-	.	-	104	-
COC(=O)N1C(=O)[C@](c2ccsc2)(C(C)C)N1C(=O)OC	-	-	-	48	-	-
Cc1nn(-c2ccccc2)c(C)c1CN(C)C(=O)c1ccc(S(=O)(=O)NCc2ccco2)cc1	-33	-	-	-	-	-
O=C(Cc1ccccc1)N1CC(=O)N2[C@@H](CO)[C@H](c3ccc(C#Cc4ccccc4)cc3)[C@@H]2C1	-	-	.	24	.	-
N#C[C@@H]1[C@@H](c2ccc(C#Cc3ccccc3F)cc2)[C@H](CO)N1C(=O)C1CCCCC1	-	-	.	-	-	-
COc1cccc(C#Cc2cnc3c(c2)C(=O)N([C@@H](C)CO)C[C@@H](C)[C@@H](CN(C)C(=O)C2CCC2)O3)c1	-	-	.	24.9	-	-
C[C@@H]1CN([C@@H](C)CO)C(=O)c2cc(NC(=O)CCCCCC(=O)Nc3ccccc3N)ccc2O[C@@H]1CN(C)Cc1ccc2c(c1)OCO2	-	-	.	20	.	-
COCCNC(=O)c1cc2c(-c3ccc(Cl)cc3)nn(C)c2s1	-26.9	-	-	-	-	-
COc1ccccc1S(=O)(=O)N[C@@H]1C=C[C@@H](CC(=O)NCc2cccc(F)c2)O[C@@H]1CO	-	-	.	-	-	-
COc1ccc(C2CC(=O)Oc3c(C(CCN4CCCCC4)c4ccc(N(C)C)cc4)c(OC)cc(OC)c32)cc1 (configuration not stated)	-	-	-	-	-	44.2
CCc1cccc(NC(=O)CCC(=O)N2CCSc3ccccc32)c1	-23.6	-	-	-	-	-
C[C@H](CO)N1C[C@H](C)[C@H](CN(C)C)OCCCC[C@H](C)Oc2ccc(NC(=O)Nc3ccc(F)cc3)cc2C1=O	-	.	.	.	.	.
N#C[C@@H]1[C@H](c2ccc(C#Cc3ccccc3F)cc2)[C@@H](CO)N1C(=O)C1CC1	-	-	.	82	-	-
O=c1cc(CSc2nnc(COc3ccc(Cl)cc3)o2)c2ccccc2[nH]1	.	.	-	.	-	.
SMILES	rRNA inh HTS	S100A4 MyoIIA	PfHsp90 set2	DENV2 CPE rescue	Cneo AK release	MLL AF4-AF9 inh
Nc1nc(SCc2ccccc2)c2ncn(C3OC(CO)C(O)C3O)c2n1 (configuration not stated)	-	-	-	-	-	-
O=C(NNC(=S)Nc1cccc(Cl)c1)c1ccccc1	-	-	-	-	-	-
COCCCNC(=O)CN(CCc1ccccc1)S(=O)(=O)c1ccc(OC)cc1	-24	-	-	?	.	-
COc1ccc(S(=O)(=O)N2CCCCC2c2cc(C(=O)Nc3ccccc3)no2)cc1 (configuration not stated)	-	-	.	32.9	-	-
O=S(=O)(c1ccccc1F)N1CC[C@H]2[C@H](CO)Nc3ccc(-c4cccc(F)c4)cc3[C@H]21	-	-	.	29	-	-
CSc1nsc(N/N=C/c2ccccc2)c1C#N	-22.5	-	-	-	.	-
CC(=O)N1[C@@H](CO)[C@@H]2c3ccccc3N(C(=O)Nc3cc(F)ccc3F)C[C@@H]21	-	-	.	-	-	-
Cc1ccc(NC(=O)CCC(=O)N/N=C/c2ccc(O)cc2O)cc1	-12	-	-	-	-	-
C[C@H](CO)N1C[C@H](C)[C@H](CN(C)Cc2ccc(C(=O)O)cc2)OCCCC[C@H](C)Oc2ccc(NC(=O)CCCN(C)C)cc2C1=O	-	-	.	30.2	-	-
O=C(Nc1nnc(S(=O)(=O)N2CCOCC2)s1)c1ccccc1	-	-	-	-	-	47.1
COc1cccc(S(=O)(=O)N2C[C@@H]3N[C@H](C2)C3c2ccc(/C=C/c3ccccc3)cc2)c1 (some centres not stated)	-	-	.	-	.	-
CO[C@@H]1CN(C)C(=O)c2cc(NS(C)(=O)=O)ccc2OC[C@H](C)NC[C@H]1C	-	-	.	-	-	-
O=S(=O)(NCc1ccccc1)c1cccc2cccnc12	.	.	-	.	.	.
O=C(NCC[C@@H]1CC[C@@H](NS(=O)(=O)Cc2ccccc2)[C@@H](CO)O1)C1CCOCC1	-	-	.	-	-	-
Cc1cccc(-c2ccc([C@H]3[C@@H](CO)N4CCCCN(Cc5cccnc5)C[C@H]34)cc2)c1	-	-	.	-	-	-

Screening data: PubChem, Broad Institute
